Data: paper PMC3711073 (Angewandte Chemie (International ed. in English), 2012)
Read-outs that look alike come from different tables or passages of the source.

What was measured:
[1] = biological target: GACKIX domain of CBP/p300 (Mus musculus, UniProt P45481); assay: Ligand-detected 1D 1H-NMR binding to GACKIX with MLL and KID peptide competition; details: sekikaic acid 15 μM, GACKIX 5 μM, MLL and pKID peptide 15 μM each
Outline: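 Aromatic 1H resonances of the test compound (15 μM) were recorded alone and after adding GACKIX (5 μM). MLL and pKID peptides (15 μM each) were then added singly or together. Resonance positions were compared with the unbound-state spectrum to judge reversal of binding.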

VP2-Med15(107-357) = biological target: T1, VP2-Med15(107-357) (Saccharomyces cerevisiae, UniProt P19659); assay: Competitive FP binding assay of VP2 with Med15; details: specificity
T1 sequence (P19659 107-357): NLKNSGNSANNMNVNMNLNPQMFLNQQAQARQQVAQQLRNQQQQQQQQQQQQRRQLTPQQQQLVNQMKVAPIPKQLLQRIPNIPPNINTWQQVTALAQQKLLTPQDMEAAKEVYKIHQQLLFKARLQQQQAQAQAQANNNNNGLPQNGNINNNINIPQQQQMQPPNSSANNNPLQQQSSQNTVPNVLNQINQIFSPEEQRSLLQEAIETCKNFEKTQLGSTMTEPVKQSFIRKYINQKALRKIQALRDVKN

[2] = biological target: MLL-GACKIX complex (GACKIX domain of CBP/p300) (Mus musculus, UniProt P45481); type: binding
Chain of MLL-GACKIX complex (GACKIX domain of CBP/p300) (P45481 586-665 limits assumed, one chain of several): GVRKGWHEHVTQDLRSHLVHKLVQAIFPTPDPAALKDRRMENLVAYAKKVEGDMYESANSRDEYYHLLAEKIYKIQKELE
Outline: (§1)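 Test compound added at increasing concentrations to the preformed GACKIX domain complex with either fluorescein-tagged MLL activation-domain peptide or fluorescein-tagged pKID peptide. Displacement was tracked as the change in fluorescence polarization.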

[3] = test system: c-Jun-driven gene Cyclin D1; assay: Cell-based assay of c-Jun-driven gene Cyclin D1 expression; details: SI Figure 7
[4] = biological target: Fl-KID-GACKIX complex (GACKIX domain of CBP/p300) (Mus musculus, UniProt P45481); assay: Fluorescence polarization inhibition of the Fl-KID-GACKIX complex; type: binding
Chain of Fl-KID-GACKIX complex (GACKIX domain of CBP/p300) (P45481 586-665 limits assumed, one chain of several): as above
Outline: as §1

Chain of GACKIX domain of CBP/p300 (P45481 586-665 limits assumed): as the sequence (P45481 586-665 limits assumed, one chain of several) above

Compound	Reversibility of binding to GACKIX [1]	Inhibition of VP2-Med15(107-357) (in words) (VP2-Med15(107-357))	IC50 ([2]; read-out: IC50, inhibition of the MLL-GACKIX complex, FP, fluorescein-tagged MLL) [µM]	Effect on expression of c-Jun-driven gene Cyclin D1 in cells [3]	IC50 [4] [µM]	IC50 [2] [µM]	Inhibition of Fl-KID binding to GACKIX (in words) ([4]; competitive FP binding assay)	Inhibition of Fl-MLL binding to GACKIX (in words) ([2]; competitive FP binding assay)
CCCc1cc(OC)cc(O)c1C(=O)Oc1c(OC)cc(CCC)c(C(=O)O)c1O [sekikaic acid]	reversible	did not significantly inhibit	34	dose dependent down regulation	–	–	–	–
CCCCCc1c2c(cc(O)c1C(=O)O)OC(=O)c1c(cc(OC)cc1C(=O)CCCC)O2 [lobaric acid]	–	–	–	dose dependent down regulation	25	17	–	–
Cc1cc(OC(=O)c2c(C)cc(O)cc2O)cc(O)c1C(=O)O [lecanoric acid, reference compound]	–	–	–	no effect	–	–	unable to significantly inhibit	unable to significantly inhibit
